Measurements taken from ChEMBL document CHEMBL4145444, “Investigating the structure-activity relationships of N'-[(5-nitrofuran-2-yl) methylene] substituted hydrazides against Trypanosoma cruzi to design novel active compounds” (Eur J Med Chem, 2018).

Legend:
Trypanosoma cruzi [1] = assay: Antitrypanosomal activity against Trypanosoma cruzi Y Tc2 amastigotes infected in human U2OS cells after 72 hrs by Draq5 staining based HCS analysis; assay type: functional, organism-based
Summary of the method: (§1)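 U2OS cells (700/well, high-glucose DME, 10% FBS) seeded and incubated 24 h. Then infected with 2,800 Y-strain trypomastigotes harvested from LLC-MK2 cells. On day 3, 14-point 2-fold dilutions added, top 200 μM, 1% DMSO, 72 h. Fixed in 4% PFA, Draq5 stained, imaged at 20x. Infection ratio normalized to DMSO-mock infected and uninfected controls. IC50 by sigmoidal variable-slope fit. Doublets, duplicate experiments.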

Trypanosoma cruzi [2] = assay: Antitrypanosomal activity against Trypanosoma cruzi Colombiana Tc1 epimastigotes measured after 72 hrs; assay type: functional, organism-based; conditions: for IC50: Trypanosoma cruzi, Colombiana, 72 h
Summary of the method: (§2)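 Exponentially growing epimastigotes (1.0*10^7 parasites/mL) cultured in LIT-FCS medium with compound from 0.4 to 300.0 µM, added from DMSO stock (DMSO ≤1.0%), 72 h at 28 °C. Viable parasites read by absorbance at 562 nm. PGI computed against untreated culture after subtracting compound/medium blanks. IC50 from sigmoid dose-response fit using at least six concentrations. Triplicates, at least two independent experiments.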

[3] = Cytotoxicity against human U2OS cells assessed as reduction in cell viability; assay type: cell-based
Trypanosoma cruzi [4] = assay: Antitrypanosomal activity against Trypanosoma cruzi Silvio X10 cl1 Tc1 epimastigotes measured after 72 hrs; assay type: functional, organism-based; conditions: for IC50: Trypanosoma cruzi, Silvio X10 cl1, 72 h
Summary of the method: as §2, with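 “°C.” for “°C. Viable parasites read by absorbance at 562 nm.”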

Trypanosoma cruzi [5] = assay: Antitrypanosomal activity Trypanosoma cruzi Y Tc2 epimastigotes measured after 72 hrs; assay type: functional, organism-based; conditions: for IC50: Trypanosoma cruzi, Y, 72 h; summary of the method: as §2
Trypanosoma cruzi [6] = assay: Antitrypanosomal activity Trypanosoma cruzi Bug 2149 cl10 Tc5 epimastigotes measured after 72 hrs; assay type: functional, organism-based; conditions: for IC50: Trypanosoma cruzi, Bug 2149 cl10, CL1-0, 72 h
Summary of the method: as §2, with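 “°C.” for “°C. Viable parasites read by absorbance at 562 nm.”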

Trypanosoma cruzi [7] = assay: Antitrypanosomal activity against Trypanosoma cruzi Y Tc2 amastigotes infected in human U2OS cells up to 200 uM after 72 hrs by Draq5 staining based HCS analysis relative to control; assay type: functional; summary of the method: as §1
[8] = Selectivity index, ratio of CC50 for cytotoxicity against human U2OS cells to IC50 for Trypanosoma cruzi Y Tc2 amastigotes infected in human U2OS cells; assay type: toxicity, cell-based; conditions: read-out: Ratio CC50/IC50
Summary of the method: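 Ratio of U2OS CC50 to Y-strain amastigote IC50, both from the same 72 h Draq5-stained HCS assay in infected U2OS cells (2-fold series up to 200 μM, 1% DMSO).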

Trypanosoma cruzi [9] = assay: Antitrypanosomal activity against Trypanosoma cruzi Colombiana Tc1 trypamastigotes infected in monkey LLC-MK2 cells assessed as inhibition of parasite viability by measuring motility at 1 uM after 20 hrs by light microscopic method relative to control; assay type: functional; conditions: LLC-MK2, 20 h
Summary of the method: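 Colombiana trypomastigotes, centrifuged at 7,000 rpm at 4 °C, resuspended at 10^6/mL in DME with 2% FCS. Exposed to 1 μM compound, 0.5% DMSO final, 20 h at 37 °C, 5% CO2. Viability judged by motility under light microscope. Live parasites counted in a Neubauer chamber. % inhibition relative to drug-free control. Two independent experiments.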

Row | IC50 (Trypanosoma cruzi [1]) [µM] | log1/IC50 (Trypanosoma cruzi [5]) | IC50 (Trypanosoma cruzi [5]) [µM] | Compound | log1/IC50 (Trypanosoma cruzi [2]) | IC50 (Trypanosoma cruzi [2]) [µM] | CC50 [3] [µM] | log1/IC50 (Trypanosoma cruzi [4]) | log1/IC50 (Trypanosoma cruzi [6]) | Emax (Trypanosoma cruzi [7]) [%] | selectivity ratio [8] | IC50 (Trypanosoma cruzi [4]) [µM] | IC50 (Trypanosoma cruzi [6]) [µM] | inhibition at 1 µM (Trypanosoma cruzi [9]) [%]
1 | 1.33 | 5.51 |  | CCCCc1ccc(C(=O)N/N=C/c2ccc([N+](=O)[O-])o2)cc1 | 5.61 | 2.45 | 19.6 | 5.32 | 5.33 | 115 | 14.7 |  |  | 
2 | 4.62 |  |  | CC(=O)N/N=C/c1ccc([N+](=O)[O-])o1 [NIHYDRAZONE] | 5.02 | 9.52 | 39.2 |  |  | 98.7 | 8.49 |  |  | 
3 | 2.61 |  |  | CCCCCC(=O)N/N=C/c1ccc([N+](=O)[O-])o1 | 5.12 | 7.58 | 19.3 |  |  | 115 | 7.39 |  |  | 
4 |  | 5.04 | 9.11 | CCc1ccc(C(=O)N/N=C/c2ccc([N+](=O)[O-])o2)cc1 | 5.18 | 6.55 |  | 4.91 | 5.02 |  |  | 12.3 | 9.53 | 
5 | 0.35 | 5.47 |  | CCCCNc1ccc(C(=O)N/N=C/c2ccc([N+](=O)[O-])o2)cc1 | 5.4 | 3.94 | 12 | 5.36 | 5.35 | 102 | 34.4 |  |  | 
6 |  | 4.09 | 80.2 | N#CCC(=O)N/N=C/c1ccc([N+](=O)[O-])o1 | 4.22 | 60.6 |  | 4.39 | 4.56 |  |  | 40.5 | 27.4 | 
7 |  | 4.85 | 14.2 | COc1ccc(C(=O)N/N=C/c2ccc([N+](=O)[O-])o2)cc1OC | 4.58 | 26.6 |  | 4.56 | 4.76 |  |  | 27.3 | 17.2 | 
8 | 4.26 | 3.52 |  | O=C(N/N=C/c1ccc([N+](=O)[O-])o1)c1ccc(O)cc1 [NIFUROXAZIDE] | 3.73 | 188 | 45.7 | 3.52 | 3.52 | 91.9 | 10.7 |  |  | 
9 | 1.77 |  |  | N#Cc1ccc(C(=O)N/N=C/c2ccc([N+](=O)[O-])o2)cc1 | 4.69 | 20.2 | 21.4 |  |  | 95.5 | 12.1 |  |  | 
10 | 1.46 | 5.46 |  | CCCCOc1ccc(C(=O)N/N=C/c2ccc([N+](=O)[O-])o2)cc1 | 5.54 | 2.86 | 46.6 | 5.29 | 5.37 | 115 | 31.9 |  |  | 
11 | 2.9 |  |  | O=C(N/N=C/c1ccc([N+](=O)[O-])o1)C1CCCCC1 | 4.99 | 10.2 | 25.4 |  |  | 119 | 8.77 |  |  | 
12 |  | 5.01 | 9.74 | CCOc1ccc(C(=O)N/N=C/c2ccc([N+](=O)[O-])o2)cc1 | 4.94 | 11.6 |  | 4.86 | 5.2 |  |  | 13.8 | 6.26 | 
13 | 1.06 | 5.26 | 5.51 | O=C(N/N=C/c1ccc([N+](=O)[O-])o1)c1cccs1 | 4.82 | 15.1 | 57.2 | 4.89 | 5.16 | 94.5 | 53.9 | 12.8 | 6.87 | 
14 |  | 4.76 | 17.3 | Cc1nnsc1C(=O)N/N=C/c1ccc([N+](=O)[O-])o1 | 4.85 | 14.2 |  | 4.47 | 4.73 |  |  | 34.1 | 18.7 | 
15 | 1.43 |  |  | CC(C)(C)c1ccc(C(=O)N/N=C/c2ccc([N+](=O)[O-])o2)cc1 | 5.21 | 6.1 | > 200 |  |  | 98.4 | > 140 |  |  | 
16 |  | 4.6 | 24.9 | O=C(N/N=C/c1ccc([N+](=O)[O-])o1)c1ccco1 | 4.88 | 13.1 |  | 4.75 | 5 |  |  | 17.9 | 9.99 | 
17 |  | 4.98 | 10.6 | O=C(N/N=C/c1ccc([N+](=O)[O-])o1)c1cccc(C(F)(F)F)c1 | 5 | 9.98 |  | 4.59 | 4.84 |  |  | 25.5 | 14.6 | 

Second part, the compound before the results:

Row | Compound | IC50 (Trypanosoma cruzi [1]) [µM] | log1/IC50 (Trypanosoma cruzi [5]) | IC50 (Trypanosoma cruzi [5]) [µM] | log1/IC50 (Trypanosoma cruzi [2]) | IC50 (Trypanosoma cruzi [2]) [µM] | CC50 [3] [µM] | log1/IC50 (Trypanosoma cruzi [4]) | log1/IC50 (Trypanosoma cruzi [6]) | Emax (Trypanosoma cruzi [7]) [%] | selectivity ratio [8] | IC50 (Trypanosoma cruzi [4]) [µM] | IC50 (Trypanosoma cruzi [6]) [µM] | inhibition at 1 µM (Trypanosoma cruzi [9]) [%]
18 | O=C(N/N=C/c1ccc([N+](=O)[O-])o1)c1ccccc1 |  |  |  | 4.95 | 11.3 |  |  |  |  |  |  |  | 
19 | CCCc1ccc(C(=O)N/N=C/c2ccc([N+](=O)[O-])o2)cc1 |  |  |  | 5.14 | 7.25 |  |  |  |  |  |  |  | 
20 | O=C(N/N=C/c1ccc([N+](=O)[O-])o1)c1ccc(Cl)cc1 |  |  |  | 5.06 | 8.64 |  |  |  |  |  |  |  | 
21 | O=C(N/N=C/c1ccc([N+](=O)[O-])o1)c1ccc2ccccc2c1 | 1.87 | 5.15 | 7.15 | 5.12 | 7.58 | 64.2 | 5.02 | 5 | 97 | 34.3 | 9.59 | 9.9 | 
22 | COc1ccc(C(=O)N/N=C/c2ccc([N+](=O)[O-])o2)cc1 |  |  |  | 5.09 | 8.08 |  |  |  |  |  |  |  | 
23 | O=C(N/N=C/c1ccc([N+](=O)[O-])o1)c1ccccc1Oc1ccccc1 |  |  |  | 5.24 | 5.79 |  |  |  |  |  |  |  | 
24 | O=C(N/N=C/c1ccc([N+](=O)[O-])o1)c1ccc(-c2ccccc2)cc1 | 0.71 | 5.93 |  | 5.51 | 3.06 | 109 | 5.71 | 5.74 | 97.8 | 154 |  |  | 
25 | CCCCCCCCC(=O)N/N=C/c1ccc([N+](=O)[O-])o1 |  |  |  | 5.09 | 8.07 |  |  |  |  |  |  |  | 
26 | Cc1ccc(C(=O)N/N=C/c2ccc([N+](=O)[O-])o2)cc1 |  |  |  | 4.92 | 11.9 |  |  |  |  |  |  |  | 
27 | CCCOc1ccc(C(=O)N/N=C/c2ccc([N+](=O)[O-])o2)cc1 |  |  |  | 5.28 | 5.26 |  |  |  |  |  |  |  | 
28 | Cc1cccc(C(=O)N/N=C/c2ccc([N+](=O)[O-])o2)c1 |  |  |  | 5.07 | 8.53 |  |  |  |  |  |  |  | 
29 | CC1CS(=O)(=O)CCN1/N=C/c1ccc([N+](=O)[O-])o1 (centres undefined) [NIFURTIMOX] | 5.18 | 4.89 |  | 5 | 9.93 | 85.2 | 5.22 | 5.14 | 96.6 | 16.4 |  |  | 7.3
30 | CC(C)(C)OC(=O)N/N=C/c1ccc([N+](=O)[O-])o1 |  |  |  | 5.13 | 7.41 |  |  |  |  |  |  |  | 
31 | O=C(Cc1ccccc1)N/N=C/c1ccc([N+](=O)[O-])o1 |  |  |  | 5 | 10.1 |  |  |  |  |  |  |  | 
32 | CN(C)c1ccc(C(=O)N/N=C/c2ccc([N+](=O)[O-])o2)cc1 |  |  |  | 4.07 | 85.5 |  |  |  |  |  |  |  | 
33 | O=C(N/N=C/c1ccc([N+](=O)[O-])o1)C1CCCC1 |  |  |  | 5.01 | 9.67 |  |  |  |  |  |  |  | 
34 | CC(C)c1ccc(C(=O)N/N=C/c2ccc([N+](=O)[O-])o2)cc1 |  |  |  | 5.22 |  |  |  |  |  |  |  |  | 
35 | O=C(N/N=C/c1ccc([N+](=O)[O-])o1)c1cccc([N+](=O)[O-])c1 |  | 4.36 | 44.1 | 4.39 | 40.6 |  | 4.28 | 4.52 |  |  | 52.3 | 30.4 | 
36 | O=C(Cn1ccnc1[N+](=O)[O-])NCc1ccccc1 [BENZNIDAZOLE] | 64.3 |  |  |  | 47.9 | > 200 |  |  | 85.2 |  |  |  | 
